# Laboratory results: publication PMC5409837 (Science translational medicine, 2017)
# Where two headings read alike, the source gives them in different places.
# Key:
# [1] = tested on: zebrafish heart; details: cited from earlier work
# [2] = tested on: VEGFC; test: RNA-sequencing of hiPSC-CMs treated with sorafenib: VEGFC; type: cell-based, human; details: 5 healthy control hiPSC-CM lines, 1 μM, 72 hours
# [3] = tested on: hiPSC-CMs; details: for LD50: hiPSC-CMs, 72 hour TKI treatment, PrestoBlue cell viability assay
# [4] = patients, cited from earlier work
# [5] = tested on: neuropilin 2 (NRP2); test: Microarray gene expression in hiPSC-CMs after TKI treatment; type: cell-based, human; details: 1 μM TKI, 72 hour
# [6] = tested on: hiPSC-CMs; test: Calcium imaging of hiPSC-CMs; type: cell-based, human; details: 2 hour treatment; for beat rate (calcium imaging) / calcium transient duration: clinically-relevant concentrations
# How it was run: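 hiPSC-CMs (day 30–40 post-differentiation) reseeded on Matrigel-coated chamber slides and exposed to test compound for 2 hours; compound stocks in DMSO at 10 mM. Cells loaded with 5 μM Fluo-4 AM plus 0.02% Pluronic F-127 in Tyrode's solution for 15 min at 37°C, then washed. Spontaneous Ca2+ transients recorded at 37°C by confocal single-cell line scan.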
# [7] = tested on: Axl phosphorylation; test: Human Phospho-RTK Array in hiPSC-CMs: Axl; type: cell-based; details: 0-1 μM, 72 hours
# [8] = tested on: hiPSC-CMs
# [9] = tested on: hiPSC-CFs; test: TKI cytotoxicity in hiPSC-derived cardiac fibroblasts; type: cell-based
# [10] = tested on: hiPSC-ECs; test: TKI cytotoxicity in hiPSC-derived endothelial cells; type: cell-based
# [11] = tested on: VEGFR2 and PDGFRα phosphorylation; details: hiPSC-CMs
# [12] = tested on: hiPSC-CMs; type: cell-based; details: for rescue of ponatinib toxicity (hiPSC-CM viability): co-treatment with ponatinib, 72 hours, CellTiter-Glo
# [13] = tested on: Akt protein network; test: Human Phospho-Kinase Antibody Array in hiPSC-CMs after IGF1 or insulin; type: cell-based; details: 12 hour IGF1 or insulin treatment
# [14] = tested on: hiPSCs; type: cell-based, human
# [15] = Clinical cardiotoxicity in patients; type: in vivo, human; details: sunitinib first-line, axitinib second-line treatment
# [16] = tested on: hiPSC-CMs; test: Patch clamp electrophysiology; type: cell-based, human; details: two hour treatment; for action potential duration: clinically-relevant concentrations
# [17] = tested on: hiPSC-CMs; test: High-throughput hiPSC-CM contractility assessment; type: cell-based, human; details: for alterations in beating rate relative to LD50: commercially-available healthy control hiPSC-CMs, 72 hour treatment
# [18] = tested on: hiPSC-CMs; details: cited from earlier work
# [19] = tested on: INSR and IGF1R phosphorylation; test: Human Phospho-RTK Array in hiPSC-CMs: INSR and IGF1R; type: cell-based; details: for INSR and IGF1R phosphorylation: 0-1 μM, 72 hours
# [20] = quantitative and qualitative viability assays
compound,measurement,setting,value
CNC(=O)c1cc(Oc2ccc(NC(=O)Nc3ccc(Cl)c(C(F)(F)F)c3)cc2)ccn1 [sorafenib],cardiotoxicity in zebrafish heart,[1],induces cardiomyocyte death and contractility defects in the zebrafish heart
same,VEGFC expression,[2],increased expression
same,cytotoxicity in all eleven healthy control hiPSC-CM lines,[3],highly cytotoxic
same,LD50,[3],3.4 µM
same,clinical cardiotoxicity,"[4]; ref Table S2, 20",causes ventricular dysfunction and heart failure clinically
same,increase in expression of neuropilin 2,[5],two-fold
Cc1ccc(NC(=O)c2ccc(CN3CCN(C)CC3)cc2)cc1Nc1nccc(-c2cccnc2)n1 [imatinib],"calcium imaging parameters (transient amplitude, transient duration, beating rate)",[6],"did not significantly alter parameters such as calcium transient amplitude, transient duration, or beating rate"
COc1cc2nccc(Oc3ccc(NC(=O)C4(C(=O)Nc5ccc(F)cc5)CC4)cc3)c2cc1OC [cabozantinib],Axl phosphorylation,[7],decreased Axl phosphorylation
CNC(=O)c1cc(Oc2ccc(NC(=O)Nc3ccc(Cl)c(C(F)(F)F)c3)c(F)c2)ccn1 [regorafenib],cardiac safety index,"[8]; value from 0-1, 0.10 = threshold for highly cardiotoxic compounds",below 0.10
same,relative cytotoxicity in hiPSC-CFs,[9],the highest cytotoxicities
same,LD50,[3],7.1 µM
same,cytotoxicity in all eleven healthy control hiPSC-CM lines,[3]; [20],highly cytotoxic
same,relative cytotoxicity in hiPSC-ECs,[10],the most cytotoxic TKIs in hiPSC-ECs
same,increase in expression of neuropilin 2,[5],two-fold
same,VEGFR2/PDGFR inhibition at nanomolar concentrations,[11],complete VEGFR2/PDGFR inhibition
insulin,rescue of doxorubicin cytotoxicity in hiPSC-CMs,[12]; co-treatment with doxorubicin,rescued hiPSC-CMs from doxorubicin cytotoxicity
same,phosphorylation of Akt protein network,[13],enhanced phosphorylation of the anti-apoptotic Akt protein network
COc1cccc2c1C(=O)c1c(O)c3c(c(O)c1C2=O)C[C@@](O)(C(=O)CO)C[C@@H]3O[C@H]1C[C@H](N)[C@H](O)[C@H](C)O1 [doxorubicin],cardiac safety index,"[8]; human, 72 h",≤ 0.10
same,toxicity in hiPSCs at 0.1 μM,[14],lethal
same,toxicity in undifferentiated hiPSCs,[14],substantially enhanced in hiPSCs
same,LD50,[3],0.78 µM
CCN(CC)CCNC(=O)c1c(C)[nH]c(/C=C2\C(=O)Nc3ccc(F)cc32)c1C [sunitinib],clinical cardiotoxicity in the two kidney cancer patients,[15],no significant clinical cardiotoxicity
same,difference in cytotoxicity between TKI-receiving patient hiPSC-CMs and healthy control hiPSC-CM lines,[3],did not observe a significant difference in cytotoxicity
Cc1cn(-c2cc(NC(=O)c3ccc(C)c(Nc4nccc(-c5cccnc5)n4)c3)cc(C(F)(F)F)c2)cn1 [nilotinib],cardiac safety index,"[8]; human, 72 h",≤ 0.10
same,beat rate (calcium imaging),[6],decreased beat rate
same,calcium transient duration,[6],prolonged calcium transient duration
same,cellular beating rate (patch clamp),[16],decreased cellular beating rate
same,action potential duration,[16],significantly prolonged action potential duration
same,alterations in beating rate relative to LD50,[17],alterations in hiPSC-CM beating rate and other parameters at doses lower than LD50 cytotoxicity values
same,clinical QT interval prolongation and arrhythmias,[4],cause dangerous QT interval prolongation and arrhythmias clinically
IGF1,rescue of ponatinib toxicity (hiPSC-CM viability),[12],cardioprotective effect
same,rescue of ponatinib toxicity (hiPSC-CM viability),[12]; listed as IGF,significantly rescued ponatinib toxicity
same,phosphorylation of Akt protein network,[13],enhanced phosphorylation of the anti-apoptotic Akt protein network
C#Cc1cccc(Nc2ncnc3cc(OCCOC)c(OCCOC)cc23)c1 [erlotinib],LD50,[3],87.60 µM
COc1cc2c(Nc3ccc(Br)cc3F)ncnc2cc1OCC1CCN(C)CC1 [vandetanib],beat rate (calcium imaging),[6],decreased beat rate
same,calcium transient duration,[6],prolonged calcium transient duration
same,cellular beating rate (patch clamp),[16],decreased cellular beating rate
same,action potential duration,[16],significantly prolonged action potential duration
same,alterations in beating rate relative to LD50,[17],alterations in hiPSC-CM beating rate and other parameters at doses lower than LD50 cytotoxicity values
same,clinical QT interval prolongation and arrhythmias,[4],cause dangerous QT interval prolongation and arrhythmias clinically
Cc1ccc(C(=O)Nc2ccc(CN3CCN(C)CC3)c(C(F)(F)F)c2)cc1C#Cc1cnc2cccnn12 [ponatinib],mitochondrial stress and contraction abnormalities in hiPSC-CMs,[18],induce mitochondrial stress and elicit contraction abnormalities in hiPSC-CMs
same,fold enhancement of INSR/IGF1R phosphorylation,[19],two-fold
same,INSR and IGF1R phosphorylation,[19],increased INSR and IGF1R phosphorylation
same,relative cytotoxicity in hiPSC-CFs,[9],the highest cytotoxicities
same,LD50,[3],4.3 µM
same,cytotoxicity in all eleven healthy control hiPSC-CM lines,[3]; [20],highly cytotoxic
same,relative cytotoxicity in hiPSC-ECs,[10],the most cytotoxic TKIs in hiPSC-ECs
same,increase in expression of neuropilin 2,[5],two-fold
same,VEGFR2/PDGFR inhibition at nanomolar concentrations,[11],complete VEGFR2/PDGFR inhibition
CNC(=O)c1ccccc1Sc1ccc2c(/C=C/c3ccccn3)n[nH]c2c1 [axitinib],"calcium imaging parameters (transient amplitude, transient duration, beating rate)",[6],"did not significantly alter parameters such as calcium transient amplitude, transient duration, or beating rate"
same,fold enhancement of INSR/IGF1R phosphorylation,[19],two-fold
same,INSR and IGF1R phosphorylation,[19],increased INSR and IGF1R phosphorylation
same,toxicity in undifferentiated hiPSCs,[14],extremely toxic to hiPSCs
same,action potential duration,[16],did not alter action potential duration
same,contraction irregularities,[17]; clinically-relevant concentrations,Neither DMSO nor axitinib elicited contraction irregularities
same,clinical cardiotoxicity in the two kidney cancer patients,[15],no significant clinical cardiotoxicity
same,difference in cytotoxicity between TKI-receiving patient hiPSC-CMs and healthy control hiPSC-CM lines,[3],did not observe a significant difference in cytotoxicity
same,relative cytotoxicity among TKIs in hiPSC-CMs,[3],the least cytotoxic TKI in hiPSC-CMs
same,VEGFR2 and PDGFRα phosphorylation,"[11]; 0-1 μM, 72 hours, sub-cytotoxic concentrations",the strongest dual-inhibition
